Experiments:
[1] = Half life in rat; type: ADME, organism-based; conditions: in vivo
Mus musculus [2] = assay: Toxicity in mouse medulloblastoma allograft model assessed as adverse effects at 120 mg/kg, po bid for 3 weeks; type: organism-based; set-up: dose 120 mg/kg, route oral; conditions: in vivo, 504 h
Outline: (§1)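 Primary mouse medulloblastoma allograft, subcutaneous. Mice randomized when tumors averaged 400 mm³. Oral dosing for 3 weeks, bid at 40, 80, 120 or 160 mg/kg, or 80 mg/kg qd. Compound given as a suspension in 0.24% SDS/0.5% Methocel, with a BID vehicle control. Tumor volume tracked over days; body weight, physical signs and mortality monitored.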

Mus musculus [3] = assay: Inhibition of Shh pathway in mouse medulloblastoma allograft model assessed as reduction in tumor Gli-1 mRNA expression at 80 mg/kg, po administered as single dose measured after 6 hrs; type: functional
Outline: (§2)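 Tumor-bearing medulloblastoma mice given a single oral 80 mg/kg dose. Tumor biopsies taken at timepoints up to 24 h; Hh-pathway inhibition measured as reduction of Gli-1 mRNA.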

Canis familiaris [4] = assay: Toxicity in iv dosed vagotomized dog assessed as change in hemodynamic parameters; type: organism-based, Canis lupus familiaris; conditions: in vivo
Canis familiaris [5] = assay: Toxicity in iv dosed vagotomized dog assessed as change in cardiovascular parameters; type: organism-based, Canis lupus familiaris, Heart; conditions: in vivo
[6] = Half life in dog; type: ADME, organism-based, Canis lupus familiaris; conditions: in vivo
Mus musculus [7] = assay: Toxicity in mouse medulloblastoma allograft model assessed as adverse effects at 80 mg/kg, po qd for 3 weeks; type: organism-based; set-up: dose 80 mg/kg, route oral; conditions: in vivo, 504 h; outline: as §1
Mus musculus [8] = assay: Toxicity in mouse medulloblastoma allograft model assessed as adverse effects at 80 mg/kg, po bid for 3 weeks; type: organism-based; set-up: dose 80 mg/kg, route oral; conditions: in vivo, 504 h; outline: as §1
Mus musculus [9] = assay: Inhibition of Shh pathway in mouse medulloblastoma allograft model assessed as reduction in tumor Gli-1 mRNA expression at 80 mg/kg, po administered as single dose; type: functional, organism-based; set-up: dose 80 mg/kg; conditions: TDE = time-dependent effect; outline: as §2
Mus musculus [10] = assay: Toxicity in mouse medulloblastoma allograft model assessed as adverse effects at 160 mg/kg, po bid for 3 weeks; type: organism-based; set-up: dose 160 mg/kg, route oral; conditions: in vivo, 504 h; outline: as §1
Rattus norvegicus = species: Rattus norvegicus; assay: Clearance in rat; type: ADME, organism-based; conditions: in vivo
Cytochrome P450 3A4 = Cytochrome P450 3A4 (Homo sapiens, UniProt P08684); assay: Inhibition of CYP3A4; type: ADME
hERG (KCNH2) = hERG (KCNH2) (Homo sapiens, UniProt Q12809); assay: Inhibition of human ERG at 30 uM
[11] = Volume of distribution at steady state in dog; type: ADME, organism-based, Canis lupus familiaris; conditions: in vivo, read-out: Vdss
Canis familiaris [12] = species: Canis familiaris; assay: Clearance in dog; type: ADME, organism-based, Canis lupus familiaris; conditions: in vivo
Mus musculus [13] = assay: Inhibition of Shh pathway in mouse medulloblastoma allograft model assessed as reduction in tumor Gli-1 mRNA expression at 80 mg/kg, po administered as single dose measured after 8 hrs; type: functional; outline: as §2
Mus musculus [14] = assay: Inhibition of Shh pathway in mouse medulloblastoma allograft model assessed as reduction in tumor Gli-1 mRNA expression at 80 mg/kg, po administered as single dose measured after 4 hrs; type: functional; outline: as §2
Mus musculus [15] = assay: Toxicity in mouse medulloblastoma allograft model assessed as adverse effects at 40 mg/kg, po bid for 3 weeks; type: organism-based; set-up: dose 40 mg/kg, route oral; conditions: in vivo, 504 h; outline: as §1
Protein smoothened [16] = target: T1, Protein smoothened (Homo sapiens, UniProt Q99835); assay: Displacement of BODIPY-cyclopamine from human Smo expressed in HEK293 cells in presence of 20% normal human serum; type: cell-based
Outline: (§3)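 Competition binding: displacement of fluorescently labeled bodipy-cyclopamine from recombinant human Smo expressed in HEK-293 cells. Run in 2% fetal calf serum and, separately, in 20% normal human serum. IC50 values are means of at least five experiments.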

[17] = Cmax in iv dosed dog; type: ADME, organism-based, Canis lupus familiaris; set-up: route intravenous; conditions: in vivo
Cytochrome P450 2C9 = Cytochrome P450 2C9 (Homo sapiens, UniProt P11712); assay: Inhibition of CYP2C9; type: ADME
Cytochrome P450 2D6 = Cytochrome P450 2D6 (Homo sapiens, UniProt P10635); assay: Inhibition of CYP2D6; type: ADME
[18] = Oral bioavailability in dog; type: ADME, organism-based, Canis lupus familiaris; conditions: in vivo
Protein smoothened [19] = target: T1, Protein smoothened; assay: Displacement of BODIPY-cyclopamine from human Smo expressed in HEK293 cells in presence of 2% fetal calf serum; type: cell-based; outline: as §3
[20] = Volume of distribution at steady state in rat; type: ADME, organism-based; conditions: in vivo, read-out: Vdss
[21] = Oral bioavailability in rat; type: ADME, organism-based; conditions: in vivo
[22] = Inhibition of Voltage-gated sodium channel at 30 uM

T1 sequence (Q99835 whole entry): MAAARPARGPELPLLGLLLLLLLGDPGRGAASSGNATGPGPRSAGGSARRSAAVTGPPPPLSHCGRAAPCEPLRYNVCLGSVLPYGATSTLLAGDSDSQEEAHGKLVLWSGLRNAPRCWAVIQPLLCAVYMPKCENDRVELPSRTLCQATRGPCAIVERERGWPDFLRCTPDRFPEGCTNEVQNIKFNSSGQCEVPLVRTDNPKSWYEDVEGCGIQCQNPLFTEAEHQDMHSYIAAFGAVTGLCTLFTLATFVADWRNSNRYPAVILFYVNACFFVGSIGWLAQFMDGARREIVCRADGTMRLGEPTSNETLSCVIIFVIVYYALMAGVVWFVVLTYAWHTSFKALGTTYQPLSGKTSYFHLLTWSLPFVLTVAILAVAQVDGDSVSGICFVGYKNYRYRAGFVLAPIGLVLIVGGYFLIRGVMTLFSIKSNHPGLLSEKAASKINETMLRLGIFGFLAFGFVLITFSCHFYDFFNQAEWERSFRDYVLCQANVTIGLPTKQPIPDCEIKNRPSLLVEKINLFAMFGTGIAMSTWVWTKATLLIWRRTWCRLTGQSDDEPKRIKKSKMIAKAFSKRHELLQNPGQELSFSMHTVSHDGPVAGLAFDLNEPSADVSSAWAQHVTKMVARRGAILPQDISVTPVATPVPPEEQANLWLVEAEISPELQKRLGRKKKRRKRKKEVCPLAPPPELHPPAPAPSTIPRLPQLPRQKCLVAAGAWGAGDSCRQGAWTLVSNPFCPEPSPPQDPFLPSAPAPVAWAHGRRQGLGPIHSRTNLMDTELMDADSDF
Chain of hERG (KCNH2) (Q12809 whole entry): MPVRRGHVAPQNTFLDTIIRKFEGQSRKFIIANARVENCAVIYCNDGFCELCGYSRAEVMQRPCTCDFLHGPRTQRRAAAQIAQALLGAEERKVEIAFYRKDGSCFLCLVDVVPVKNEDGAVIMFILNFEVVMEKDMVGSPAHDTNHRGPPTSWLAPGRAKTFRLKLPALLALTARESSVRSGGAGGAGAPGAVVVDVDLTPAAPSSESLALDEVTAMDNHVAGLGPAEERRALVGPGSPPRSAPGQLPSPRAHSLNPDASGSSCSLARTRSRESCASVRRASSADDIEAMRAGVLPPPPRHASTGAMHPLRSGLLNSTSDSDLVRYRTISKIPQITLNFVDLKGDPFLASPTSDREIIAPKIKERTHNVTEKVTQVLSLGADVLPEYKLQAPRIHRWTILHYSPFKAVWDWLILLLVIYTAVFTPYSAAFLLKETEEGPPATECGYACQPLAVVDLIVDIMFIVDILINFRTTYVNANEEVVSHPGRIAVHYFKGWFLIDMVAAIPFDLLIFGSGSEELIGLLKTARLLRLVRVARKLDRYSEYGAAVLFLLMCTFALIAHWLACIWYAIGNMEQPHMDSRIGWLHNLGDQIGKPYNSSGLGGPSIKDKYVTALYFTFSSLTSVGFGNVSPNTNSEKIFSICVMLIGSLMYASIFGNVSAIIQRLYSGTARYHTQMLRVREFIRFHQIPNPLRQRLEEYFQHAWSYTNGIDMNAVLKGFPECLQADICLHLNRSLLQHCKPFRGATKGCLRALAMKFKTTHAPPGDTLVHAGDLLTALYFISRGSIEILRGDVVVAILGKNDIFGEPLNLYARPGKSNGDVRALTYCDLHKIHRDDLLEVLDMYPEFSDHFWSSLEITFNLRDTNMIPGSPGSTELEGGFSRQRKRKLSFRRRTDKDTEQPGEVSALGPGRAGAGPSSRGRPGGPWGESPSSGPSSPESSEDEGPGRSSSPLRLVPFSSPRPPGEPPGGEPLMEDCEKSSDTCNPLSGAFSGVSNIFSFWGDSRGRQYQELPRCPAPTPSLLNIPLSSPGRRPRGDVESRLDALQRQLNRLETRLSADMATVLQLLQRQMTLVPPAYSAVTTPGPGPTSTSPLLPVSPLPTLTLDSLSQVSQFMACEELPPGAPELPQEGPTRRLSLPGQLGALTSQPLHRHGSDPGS
Chain of Cytochrome P450 3A4 (P08684 whole entry): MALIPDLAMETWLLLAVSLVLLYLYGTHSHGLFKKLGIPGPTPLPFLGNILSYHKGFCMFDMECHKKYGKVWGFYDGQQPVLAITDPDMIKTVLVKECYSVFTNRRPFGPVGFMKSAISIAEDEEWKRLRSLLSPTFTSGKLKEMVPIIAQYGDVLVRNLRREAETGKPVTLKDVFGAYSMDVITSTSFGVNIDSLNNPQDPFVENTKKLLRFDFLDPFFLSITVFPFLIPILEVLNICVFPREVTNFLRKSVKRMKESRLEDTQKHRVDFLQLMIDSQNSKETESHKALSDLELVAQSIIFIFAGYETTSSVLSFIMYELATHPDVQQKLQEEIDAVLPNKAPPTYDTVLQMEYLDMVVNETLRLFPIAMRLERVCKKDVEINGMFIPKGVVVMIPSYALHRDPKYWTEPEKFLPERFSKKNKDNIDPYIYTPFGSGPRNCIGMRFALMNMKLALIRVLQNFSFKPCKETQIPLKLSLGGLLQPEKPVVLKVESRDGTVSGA
Chain of Cytochrome P450 2C9 (P11712 whole entry): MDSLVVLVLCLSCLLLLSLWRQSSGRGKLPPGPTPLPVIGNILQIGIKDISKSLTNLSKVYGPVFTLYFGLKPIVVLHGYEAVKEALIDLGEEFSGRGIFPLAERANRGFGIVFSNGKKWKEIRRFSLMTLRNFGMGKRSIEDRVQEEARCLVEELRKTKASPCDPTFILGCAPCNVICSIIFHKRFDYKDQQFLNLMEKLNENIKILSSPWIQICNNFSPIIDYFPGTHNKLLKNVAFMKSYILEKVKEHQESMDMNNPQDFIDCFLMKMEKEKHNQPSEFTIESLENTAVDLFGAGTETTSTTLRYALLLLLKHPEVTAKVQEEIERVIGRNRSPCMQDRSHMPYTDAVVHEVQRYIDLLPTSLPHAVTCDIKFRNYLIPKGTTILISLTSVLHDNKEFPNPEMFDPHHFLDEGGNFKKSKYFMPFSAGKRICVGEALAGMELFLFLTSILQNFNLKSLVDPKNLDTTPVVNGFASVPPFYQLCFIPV
Chain of Cytochrome P450 2D6 (P10635 whole entry): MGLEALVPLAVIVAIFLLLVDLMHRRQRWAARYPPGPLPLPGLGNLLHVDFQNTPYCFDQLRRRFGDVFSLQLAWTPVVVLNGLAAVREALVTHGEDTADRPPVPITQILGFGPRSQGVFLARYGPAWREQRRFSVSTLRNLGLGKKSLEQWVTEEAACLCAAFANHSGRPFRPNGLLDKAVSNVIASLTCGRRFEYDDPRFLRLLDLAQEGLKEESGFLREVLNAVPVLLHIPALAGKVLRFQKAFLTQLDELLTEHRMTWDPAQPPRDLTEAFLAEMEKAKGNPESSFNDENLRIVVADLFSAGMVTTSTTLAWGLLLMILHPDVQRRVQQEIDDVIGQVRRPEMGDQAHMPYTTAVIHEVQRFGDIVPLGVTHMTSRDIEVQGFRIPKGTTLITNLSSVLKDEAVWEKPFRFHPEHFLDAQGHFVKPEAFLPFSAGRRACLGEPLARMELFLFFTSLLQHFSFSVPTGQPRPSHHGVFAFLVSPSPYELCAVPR

half-life [1]: 5.1 h | half-life [6]: 1.1 h | clearance (Rattus norvegicus): 1.32 L/h/kg | IC50 (Cytochrome P450 3A4): > 40 µM | Vd [11]: 2 L/kg | clearance (Canis familiaris [12]): 1.32 L/h/kg | IC50 (Protein smoothened [16]): 0.022 µM | Cmax [17]: 16 µM | IC50 (Cytochrome P450 2C9): > 40 µM | IC50 (Cytochrome P450 2D6): > 40 µM | bioavailability [18]: 52% | IC50 (Protein smoothened [19]): 0.013 µM | Vd [20]: 2.9 L/kg | bioavailability [21]: 40% | inhibition [22]: 45%
Structure (SMILES): C[C@@]12CN(C(=O)Nc3ccnn3-c3ccccc3)CCN1C(=O)N([C@H]1C[C@@H]1c1ccccc1)C2=O
Activity (Mus musculus [2]): Non-toxic | inhibition in vivo at 80 mg/kg (Mus musculus [3]): > 85% | Activity (Canis familiaris [4]): Non-toxic | Activity (Canis familiaris [5]): Non-toxic | Activity (Mus musculus [7]): Non-toxic | Activity (Mus musculus [8]): Non-toxic | inhibition (Mus musculus [9]): tde | Activity (Mus musculus [10]): Non-toxic | inhibition at 30 µM (hERG (KCNH2)): 27% | inhibition in vivo at 80 mg/kg (Mus musculus [13]): > 85% | inhibition in vivo at 80 mg/kg (Mus musculus [14]): 77% | Activity (Mus musculus [15]): Non-toxic

Source: ChEMBL document CHEMBL1811786, “Identification of MK-5710 ((8aS)-8a-methyl-1,3-dioxo-2-[(1S,2R)-2-phenylcyclo- propyl]-N-(1-phenyl-1H-pyrazol-5-yl)hexahydro-imidazo[1,5-a]pyrazine-7(1H)-carboxamide), a potent smoothened antagonist for use in Hedgehog pathway dependent malignancies, part 2” (Bioorg Med Chem Lett, 2011)
